From ChEMBL document CHEMBL1147039, “Disrupting antibiotic resistance propagation by inhibiting the conjugative DNA relaxase” (Proc Natl Acad Sci U S A, 2007)
Active and inactive are the calls of the source. The rule behind the calls is not given here.

B1: Type IV secretion-like conjugative transfer relaxase protein TraI (Escherichia coli (strain SMS-3-5 / SECEC)), B1LRJ1 Y16F (protein)
chain: MMSIAQVRSAGSAGNFYTDKDNYYVLGSMGERWAGRGAEQLGLQGSVDKDVFTRLLEGRLPDGADLSRMQDGSNKHRPGYDLTFSAPKSVSMMAMLGGDKRLIDAHNQAVDFAVRQVEALASTRVMTDGQSETVLTGNLVMALFNHDTSRDQEPQLHTHAVVANVTQHNGEWKTLSSDKVGKTGFIENVYANQIAFGRLYREKLKEQVEALGYETEVVGKHGMWEMPGVPVEAFSGRSQTIREAVGEDASLKSRDVAALDTRKSKQHVDPEIKMTEWMQTLKETGFDIRAYRDAAEQRAYTRTQTPGPASQDGPDVQQAVTQAIAGLSERKVQFTYTDVLARTVGILPPEAGVIERARAGIDEAISREQLIPLDREKGLFTSGIHVLDELSVRALSRDIMKQNRVTVHPEKSVPRTAGYSDAVSVLAQDRPSLAIVSGQGGAAGQRERVAELVMMAREQGREVQIIAADRRSQMNLKQDERLSGELITGRRQLLEGMAFTPGSTVIVDQGEKLSLKETLTLLDGAARHNVQVLITDSGQRTGTGSALMAMKDAGVNTYRWQGGEQRPATIISEPDRNVRYARLAGDFAASVKAGEESVAQVSGVREQAILTQAIRSELKTQGVLGHQEVTMTALSPVWLDSRSRYLRDMYRPGMVMEQWNPETRSHDRYVIDRVTAQSHSLTLRDAQGETQVVRISSLDSSWSLFRPEKMPVADGERLRVTGKIPGLRVSGGDRLQVASVSEDAMTVVVPGRAEPASLPVADSPFTALKLENGWVETPGHSVSDSAKVFAAVTQMAMDNATLNGLARSGRDVRLYSSLDETRTAEKLARHPSFTVVSEQIKAHAGETSLETSISLQKAGLHTPAQQAIHLALPVLESKKLAFSMVDLLTEAKSFAAEGTGFTELGGEINAQIKRGDLLYVDVAKGYGTGLLVSRASYEAEKSILRHILEGKEAVTPLMERVPGELMEKLTSGQRAATRMILETSDRFTVVQGYAGVGKTTQFRAVMSAVNMLPESMRPRVVGLGPTHRAVGEMRSAGVDAQTLASFLHDTQLQQRSGETPDFSNTLFLLDESSMVGNTDMARAYALIAAGGGRAVASGDTDQLQAIAPGQPFRLQQTRSAADVAIMKEIVRQTPELREAVYNLINRDVERALSGLERVKPSQVPRLEGAWAPEHSVMEFSHSQEAKLAEAQQKAMLKGEAFPDVPMTLYEAIVRDYTGRTPEAREQTLIVTHLNEDRRVLNSMIHDAREKAGELGKEQVMVPVLNTANIRDGELRRLSTWETHRDALVLVDNVYHRIAGISKDDGLITLEDAEGNTRLISPREAVAEGVTLYTPDTIRVGTGDRMRFTKSDRERGYVANSVWTVTAVSGDSVTLSDGQQTRVIRPGQERAEQHIDLAYAITAHGAQGASETFAIALEGTEGNRKQMAGFESAYVALSRMKQHVQVYTDNRQGWTDAINNAVQKGTAHDVFEPKPDREVMNAERLFSTARELRDVAAGRAVLRQAGLAGGDSPARFIAPGRKYPQPYVALPAFDRNGKSAGIWLNPLTTDDGNGLRGFSGEGRVKGSGDAQFVALQGSRNGESLLADNMQEGVRIARDNPDSGVVVRIAGEGRPWNPGAITGGRVWGDIPDNSVQPGAGNGEPVTAEVLAQRQAEEAIRRETERRADEIVRKMAENKPDLPDGKTEQAVREIAGQERDRAAITEREAALPESVLRESQREREAVREVARENLLQERLQQMERDMVRDLQKEKTLGGD

Experiments:
[1] = test system: Type IV secretion-like conjugative transfer relaxase protein TraI (Escherichia coli (strain SMS-3-5 / SECEC)), B1LRJ1 [Y16F]; experiment: (§1) Inhibition of Escherichia coli F plasmid TraI relaxase Y16F mutant assessed as oriT ssDNA cleavage at 200 nM
[2] = test system: Escherichia coli; experiment: Selectivity ratio, ratio of EC50 for Escherichia coli JS4 to ratio of EC50 for inhibition of conjugate DNA transfer between Escherichia coli JS10 and Escherichia coli JS4; format: functional
In short: (§2)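 Each ratio divides one EC50 by another. The EC50s come from 100-min inhibitor exposures: separate donor and recipient survival assays, and a 1:9 donor:recipient liquid mating assay. Viable or transconjugant cells were counted on selective agar or by oxygen-quenched fluorescence in antibiotic medium.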

[3] = test system: Escherichia coli; experiment: Cytotoxicity against tetracycline-resistant F plasmid positive Escherichia coli JS10; format: functional, organism-based
In short: (§3)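 Donor and recipient strains were kept separate and exposed to inhibitor for 100 min. Inhibitor was added at the start and removed before selection. Surviving cells were counted on antibiotic-selective agar plates, or in antibiotic-containing medium by an oxygen-quenched fluorophore gel assay in which fluorescence is proportional to live cells. EC50 was determined from cell counts.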

[4] = test system: Escherichia coli; experiment: Inhibition of conjugate DNA transfer between tetracycline-resistant F plasmid positive Escherichia coli JS10 to streptomycin-resistant F plasmid deficient Escherichia coli JS4; format: functional, organism-based
In short: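 F+ donor and F− recipient E. coli were mixed 1:9 in dilute liquid medium with increasing inhibitor concentrations for 100 min. Inhibitor was removed before transconjugants were selected with antibiotics. Transconjugants were counted as colonies on agar, or by oxygen-biosensor fluorescence in antibiotic medium. EC50 for DNA transfer was derived from the counts.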

[5] = test system: Escherichia coli; experiment: Selectivity ratio, ratio of EC50 for Escherichia coli JS10 to ratio of EC50 for inhibition of conjugate DNA transfer between Escherichia coli JS10 and Escherichia coli JS4; format: functional; in short: as §2
[6] = test system: Escherichia coli; experiment: Selectivity ratio, ratio of EC50 for inhibition of conjugate DNA transfer between Escherichia coli JS10 and Escherichia coli JS4 to EC50 for Escherichia coli JS10; format: functional; in short: as §2
[7] = test system: Escherichia coli; experiment: Selectivity ratio, ratio of EC50 for Escherichia coli JS4 to EC50 for Escherichia coli JS10; format: functional; in short: as §2
[8] = test system: Escherichia coli; experiment: Cytotoxicity against streptomycin-resistant F plasmid deficient Escherichia coli JS4; format: functional, organism-based; in short: as §3
[9] = biological target: T1, Type IV secretion-like conjugative transfer relaxase protein TraI (Escherichia coli (strain SMS-3-5 / SECEC), UniProt B1LRJ1, Y16F); experiment: Inhibition of Escherichia coli F plasmid TraI relaxase Y16F mutant assessed as oriT ssDNA cleavage by competitive inhibition assay
In short: (§4)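 Truncated F plasmid TraI (residues 1–300, Y16F) was expressed in E. coli at 30°C as an intein–chitin-binding-domain fusion, purified on chitin resin and released by DTT cleavage. Biotinylated oriT ssDNA was either fluorescein end-labelled or hybridised after the reaction to an end-labelled probe. Reactions ran at 37°C, were stopped with SDS/EDTA at 80°C, and were read on streptavidin-coated plates.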

[10] = biological target: T1, Type IV secretion-like conjugative transfer relaxase protein TraI; experiment: Inhibition of Escherichia coli F plasmid TraI relaxase Y16F mutant assessed as oriT ssDNA cleavage by uncompetitive inhibition assay; in short: as §4
[11] = test system: Type IV secretion-like conjugative transfer relaxase protein TraI (Escherichia coli (strain SMS-3-5 / SECEC)), B1LRJ1 [Y16F]; experiment: as §1; remark: listed apart in the source
[12] = substrate: O=P(O)(O)NP(=O)(O)O; experiment: Activity of Escherichia coli F plasmid TraI relaxase Y16F mutant assessed as oriT ssDNA cleavage; in short: as §4

Molecule	Activity [1]	Ratio EC50 [2]	EC50 [3]	EC50 [4]	Ratio EC50 [5]	Ratio EC50 [6]	Ratio EC50 [7]	EC50 [8]	Ki [9]	Ki [10]	Activity [11]	Km [12]	Vmax [12]
O=P(O)(O)CCCCP(=O)(O)O	inactive												
COP(=O)(OC)c1ccccc1P(=O)(OC)OC	inactive	7100	0.068 µM	14 µM	0.0048	210	1500000						
CC1(C)S[C@@H]2[C@H](NC(=O)[C@H](N)c3ccccc3)C(=O)N2[C@H]1C(=O)O	inactive												
O=P(O)(O)NP(=O)(O)O [IMIDODIPHOSPHATE]	inactive	20	0.43 µM	10 µM	0.014		1400	620 µM	0.002 µM	0.0027 µM			
NCCC(O)(P(=O)(O)O)P(=O)(O)O [PAMIDRONIC ACID]	inactive		> 10000 µM	> 10000 µM				> 10000 µM			inactive		
O=P(O)(O)CN(CP(=O)(O)O)CP(=O)(O)O	inactive												
CC(O)(P(=O)(O)O)P(=O)(O)O [ETIDRONIC ACID]	inactive	1100	10 µM	0.33 µM	30	0.034	38	370 µM	0.003 µM		Active		
O=P(O)(O)CP(=O)(O)O [MEDRONIC ACID]	inactive	20	0.51 µM	0.35 µM	1.5	0.68	1700	870 µM	0.003 µM				
O=P(O)(O)CNCP(=O)(O)O [IMINOBIS(METHYLPHOSPHONIC ACID)]	inactive	9000	0.016 µM	0.58 µM	0.028	36	330000	5000 µM					
O=P(O)(O)C(Cl)(Cl)P(=O)(O)O [CLODRONIC ACID]	inactive	26000	9 µM	0.11 µM	78	0.013	330	3000 µM	0.003 µM		Active		
O=C(O)CN(CP(=O)(O)O)CP(=O)(O)O	inactive												
NCCCCCC(O)(P(=O)(O)O)P(=O)(O)O	inactive										inactive		
B1												0.294 µM	0.51 nM/s
